Rows were chosen to be rich in hits. Some 1.4% of all compounds tested hit in one or more screens of this group.
Tn7 DDE FP: inhibitors of Tn7 peptide binding to human fibrin DD(E) | inhibition, % at 8.3 µM | P02675 | FP displacement of FITC-Tn7 peptide from fibrin DD(E); 0% = median of compound wells per plate | hit rate 0.13% among 370,000;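 active = inhibition above the mean of compounds falling within the control limits plus 3 SD of them, cut at about 14% in these data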;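 also: 0% = plate median of compound wells and 100% = 10 µM Aha-Tn7 peptide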
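Also added: labelled Tn7 tracer, 0.1 µM; Assay system: human fibrin DD(E) protein; Amount: 2 µM fibrin DD(E); Schedule: 10 min compound pre-incubation, 3 h probe incubation at room temperature; Repeats: one replicate per compound; Read-out basis: percent inhibition; Measured by: fluorescence polarization of the labelled Tn7 tracer.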
PLCb3 inh: inhibitors of human phospholipase C beta3; Q01970; Purified PLC-beta3, fluorogenic substrate, fluorescence; inhibition, % at 12.2 µM; hit rate 0.18% among 370,000; in the data active = inhibition above about 11%;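 also: 0% = median of compound wells on plate and 100% = full blocker control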
Tn6 DDE FP: DD(E)-Tn6 binding inhibition, primary FP screen; P02675; Fibrin DD(E) TRITC-Tn6 fluorescence polarization displacement; inhibition, % at 8.3 µM; hit rate 0.21% among 370,000; AID 720509;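 active = inhibition above a per-campaign cutoff: mean of compounds within control limits plus 3 SD, cut at about 15% in these data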;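 also: 0% = median of all compound wells on the plate and 100% = blocking peptide control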
PLC-gamma1 inh: blocks human PLC-gamma1 enzyme activity; P19174; purified PLC-gamma1, fluorogenic substrate, fluorescence; inhibition, % at 12.2 µM; hit rate 0.84% among 370,000; AID 720700
DNA FID counter: fluorescent intercalator displacement, NS3 helicase counter-screen. DNA fluorescent intercalator displacement, fluorescence. inhibition, % at 7.9 µM. hit rate 0.17% among 290,000. AID 1845; in the data active = inhibition above about 37%;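 also: 0% = vehicle and 100% = reference compound; higher means more ethidium bromide displaced from hairpin DNA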
PLCg1 ctr: inhibits human PLC-gamma1 in PLC-beta3 counter-screen. inhibition, % at 12.3 µM. purified PLC-gamma1, fluorogenic substrate, fluorescence. shares compounds with PLC-gamma1 inh. hit rate 3.1% among 3,300. AID 743258
PLCbeta3 conf: human PLC-beta3 inhibition, confirmation. shares compounds with PLC-gamma1 inh. purified PLC-beta3, fluorogenic substrate fluorescence. inhibition, % at 12.3 µM. hit rate 1% among 3,300; in the data active = inhibition above about 11%
Starred values were filed as active, the others as inactive; x = no result given. Rule as the data show it, unless noted: active = inhibition above about 9.5%; inactive = the rest.

SMILES	Tn7 DDE FP	PLCb3 inh	Tn6 DDE FP	PLC-gamma1 inh	DNA FID counter	PLCg1 ctr	PLCbeta3 conf
CN(C)C(CNC(=O)c1ccc(NS(=O)(=O)c2ccc(F)cc2)cc1)c1ccco1 (configuration not stated)	-1	4	3	-1	x	x	x
COc1cc(C(=O)NCCN2C(=O)S/C(=C\c3cccs3)C2=O)cc(OC)c1OC	-2	1	-4	10*	-3	1	2
CCc1nc2c(OC)cccn2c1N(C)C(=O)c1ccccc1F	-2	-6	5	-11	x	x	x
CC(C)OC(=O)c1ccccc1C(=O)c1ccc(N)c([N+](=O)[O-])c1	-12	3	-4	9.8*	1	-3	0
COc1cccc(Oc2ccc(S(=O)(=O)N3CCCC3)cc2[N+](=O)[O-])c1	-9	-3	2	9.6*	-13	2	1
COc1ccc(CC(C)N2CCN(c3ccccc3OC)CC2)cc1OC (configuration not stated)	-3	3	-1	1	-2	x	x
Cn1cnnc1SCC(=O)n1c2ccccc2c2ccccc21	-3	8	5	14*	4	-10	-6
CCOC(=O)c1ccc(N/C(=N\S(=O)(=O)c2ccccc2C)c2ccccc2)cc1	6	2	-11	10*	-21	-2	-4
C=CCC[C@H](Cc1ccc(F)cc1)C(=O)OC[C@H](Cc1c[nH]c2ccccc12)NC(=O)[C@@H](CC=C)CC(=O)N[C@@H](CO)Cc1ccccc1	-1	4	-5	1	x	x	x
Cc1cc(C(=O)O)ccc1N/C=C1\CCCC(C)C1=O (configuration not stated)	2	0	6	2	0	x	x
Cc1noc(C)c1-c1nnc(-c2ccc(C(F)(F)F)cc2)o1	-1	1	2	10*	-3	5	2
CC(C)(C)NC(=O)CSc1nc(N)c(NC(=O)c2ccccc2F)c(=O)[nH]1	2	12*	-5	6	-4	-3	1
Cc1cc(C)c(OCC(=O)OCC(=O)NCc2cccs2)c(C)c1	-9	0	-2	-4	x	x	x
Cc1nc2ccc(NC(=O)N3CCSCC3)cc2s1	-1	-16	3	-13	-10	x	x
O=C(O)c1cccnc1SC1CC(=O)N(c2cccc3ccccc23)C1=O (configuration not stated)	x	x	x	x	-14	x	x
CCOC(=O)c1ccccc1NC(=O)CN(c1ccccc1OC)S(C)(=O)=O	0	11*	11	7	0	-3	-6
CCOc1ccc(N2C(=O)CC(S/C(N)=N/N=C/c3cccs3)C2=O)cc1 (configuration not stated)	2	5	-8	10*	1	3	6
CC(=O)Nc1ccc(C(=O)CSc2nnc(-c3ccc(O)cc3)n2CC2CCCO2)cc1 (configuration not stated)	6	-1	-2	1	-12	x	x
O=C(CCc1cccc(Cl)c1)NC1CCCN(Cc2ccccc2F)C1 (configuration not stated)	-1	-4	0	4	-5	x	x
O=C(CCc1nc2ccccc2[nH]c1=O)OCC(=O)c1cccc2ccccc12	x	x	x	x	1	x	x
CCOc1ccc(Cl)cc1S(=O)(=O)N1CCN(c2ccc(F)cc2)CC1	1	0	0	3	-19	x	x
CN(C)CCCNS(=O)(=O)c1ccc(NC2CCCCCC2)c([N+](=O)[O-])c1	-9	-4	5	15*	31	-2	4
COc1ccc(-c2cc(C(=O)NCCN3CCOCC3)no2)cc1OC	-3	0	0	-2	-9	x	x
C=CCn1c(SCC(=O)N2CCOCC2)nc2sc3c(c2c1=O)CCCC3	-6	1	-1	-1	-25	x	x
CCOC(=O)NCc1ccc(S(=O)(=O)Nc2ccc(C)cc2)cc1	-9	4	-3	13*	-14	-7	-4
COc1ccccc1CNC(=O)C/C(C)=N/NC(=O)Cc1ccc(Cl)cc1	-3	-2	-6	4	-11	x	x
N#Cc1c(SCC(=O)Nc2nccs2)sc2c(O)cc(=O)[nH]c12	-3	-37	-9	-3	-2	x	x
CCOc1cccc(C(=O)Nc2ccc(NC(=O)c3ccccc3)c(C)c2)c1	-2	15*	-7	7	-28	-3	14*

From PubChem
